We go through 5 molecules from ChEMBL document CHEMBL1141337, “The berkeleyacetals, three meroterpenes from a deep water acid mine waste Penicillium” (J Nat Prod, 2007).

The target of assay [1] is Stromelysin-1 (Homo sapiens) (UniProt P08254). Nature of the assay: Inhibition of MMP3.
The target in a further assay is T1, Caspase-1 (Homo sapiens) (UniProt P29466).
T1 sequence (whole entry): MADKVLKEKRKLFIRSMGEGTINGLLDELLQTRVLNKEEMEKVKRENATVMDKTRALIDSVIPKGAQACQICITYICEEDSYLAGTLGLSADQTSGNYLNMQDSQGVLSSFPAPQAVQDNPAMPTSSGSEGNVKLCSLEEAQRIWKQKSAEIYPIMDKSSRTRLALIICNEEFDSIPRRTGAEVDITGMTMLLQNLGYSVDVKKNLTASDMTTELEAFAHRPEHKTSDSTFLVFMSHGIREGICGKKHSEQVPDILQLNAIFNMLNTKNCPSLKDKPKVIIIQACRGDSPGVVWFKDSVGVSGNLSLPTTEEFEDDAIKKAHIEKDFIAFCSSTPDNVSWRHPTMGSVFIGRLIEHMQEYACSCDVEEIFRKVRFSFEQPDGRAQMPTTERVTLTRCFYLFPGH
The assay is described as follows: Inhibition of caspase 1.

A further assay deals with NCI-H460. The assay is described as follows: Growth inhibition of human NCI-H460 cells. The class given is functional, cell-based. A digest of the protocol:
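Run by the NCI Developmental Therapeutics Program human cancer cell line screen in its single-dose–response format.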

The structures appear in SMILES notation. Activity calls are given as the source filed them. No cut-off for these calls is given here.

Stromelysin-1 (Homo sapiens), sequence (P08254 100-477 limits assumed): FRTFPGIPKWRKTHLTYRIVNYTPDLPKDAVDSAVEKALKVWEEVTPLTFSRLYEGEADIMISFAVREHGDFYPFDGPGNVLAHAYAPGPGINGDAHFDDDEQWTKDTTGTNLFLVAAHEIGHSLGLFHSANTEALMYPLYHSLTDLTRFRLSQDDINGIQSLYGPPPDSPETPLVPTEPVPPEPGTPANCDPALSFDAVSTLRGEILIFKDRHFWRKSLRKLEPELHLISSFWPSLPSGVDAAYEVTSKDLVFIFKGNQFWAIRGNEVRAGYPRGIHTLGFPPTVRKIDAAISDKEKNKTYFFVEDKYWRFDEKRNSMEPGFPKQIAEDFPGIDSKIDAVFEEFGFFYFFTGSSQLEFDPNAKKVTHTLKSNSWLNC

`C=C1[C@@]2(C)C[C@H]3C(C)=C4CC(=O)OC(C)(C)C4=CC[C@]3(C)[C@]1(C(=O)OC)C(=O)[C@@](C)(O)C2=O`: the result (in assay [1]; on Caspase-1 (Homo sapiens); in the assay with NCI-H460) was Active.

With `COC(=O)[C@]12C(=O)[C@H](C)O[C@@H]3OC(=O)[C@](C)(C[C@H]4C(C)=C5CC(=O)OC(C)(C)C5=CC[C@@]41C)[C@@H]32`, the outcome (in assay [1]; on Caspase-1 (Homo sapiens)) was Active.

`COC(=O)[C@]12C(=O)[C@H](C)O[C@@H]3OC(=O)[C@](C)(C[C@H]4[C@]5(CO5)C5=CC(=O)OC(C)(C)C5=CC[C@@]41C)[C@@H]32`: the result (in assay [1]; at Caspase-1 (Homo sapiens)) was Active.

For `C[C@@H]1O[C@@H]2OC(=O)[C@]3(C)C[C@@H]4[C@](C)(C(=O)C=C5C(=CC(=O)OC5(C)C)[C@@]45CO5)[C@H](C1=O)[C@H]23`, the result (in assay [1]; on Caspase-1 (Homo sapiens); in the assay on NCI-H460) was Active.

Turning to `C=C1[C@@]2(C)C[C@H]3[C@@]4(C)C(=CC[C@]3(C)[C@]1(C(=O)OC)C(=O)[C@@](C)(O)C2=O)C(C)(C)C(=O)C[C@H]4O`, the result (in assay [1]; at Caspase-1 (Homo sapiens)) was Active.
